In ChEMBL document CHEMBL1123452, “Synthesis and hypolipidemic activities of 5-thienyl-4-oxazoleacetic acid derivatives” (1986) one finds Reduction data, which are given here for 24 molecules.

Each structure is given as a SMILES string.

Experiment [1] is filed under the species Rattus norvegicus. Briefly: Percent decrease in serum cholesterol (Cho) after 7 days at 0.05 percent in the diet of SD male rats in comparison to control animals. It is filed as functional. Put shortly:
(§1)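 Normal SD male rats, five per group. Compound mixed into CE-2 powder diet at 50 mg/100 g (mg %), fed ad libitum for 7 days; controls received plain CE-2 powder. Total serum cholesterol measured by the Zak method and triglyceride by the Van Handel method after the feeding period. Activity expressed as percent depression versus the control-group mean. Single experiments.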

The species entered for experiment [2] is Rattus norvegicus. Briefly: Percent decrease in triglyceride (TG) after 7 days at 0.05 percent in the diet of SD male rats in comparison to control animals. It is filed as functional. The procedure, abridged: as §1

On to `CCCCCCCCOC(=O)Cc1nc(-c2ccc(F)cc2)oc1-c1ccsc1`, for which the results for the Reduction in the experiment listed under Rattus norvegicus [1] and in the experiment listed under Rattus norvegicus [2] were 12% and 13%, respectively.

With `CCOC(=O)Cc1nc(-c2ccc(C)cc2)oc1-c1cccs1`, the figures for the Reduction in the experiment filed under Rattus norvegicus [1] and in the experiment filed under Rattus norvegicus [2] were 9% and -14%, respectively.

Take `O=C(O)Cc1nc(-c2ccc(Cl)c(Cl)c2)oc1-c1ccsc1`: the Reduction stood at 9% in the experiment filed under Rattus norvegicus [1] and 34% in the experiment filed under Rattus norvegicus [2].

`CCOC(=O)Cc1nc(-c2ccc(Cl)cc2)oc1-c1ccc(Br)s1`: the results for the Reduction in the experiment listed under Rattus norvegicus [1] and in the experiment listed under Rattus norvegicus [2] were 0% and 20%, respectively.

For the molecule `O=C(O)Cc1nc(-c2ccc(Br)cc2)oc1-c1ccccc1`, the values for the Reduction in the experiment listed under Rattus norvegicus [1] and in the experiment listed under Rattus norvegicus [2] were 4% and -14%, respectively.

In the case of `CCOC(=O)Cc1nc(-c2ccc(F)cc2)oc1-c1cccs1`, the values for the Reduction in the experiment listed under Rattus norvegicus [1] and in the experiment listed under Rattus norvegicus [2] were 17% and 31%, respectively.

Turning to `CCOC(=O)Cc1nc(-c2ccc(OC)cc2)oc1-c1ccccc1`, the Reduction in the experiment listed under Rattus norvegicus [1] is 0%; in the experiment listed under Rattus norvegicus [2], 15%.

Regarding `CCOC(=O)Cc1nc(-c2ccc(Cl)cc2)oc1-c1ccccc1`, the values for the Reduction in the experiment listed under Rattus norvegicus [1] and in the experiment filed under Rattus norvegicus [2] were 7% and -12%, respectively.

For the molecule `O=C(O)Cc1nc(-c2ccc(F)cc2)oc1-c1ccsc1`, the Reduction in the experiment filed under Rattus norvegicus [1] is on record as 23%; in the experiment filed under Rattus norvegicus [2], 39%.

As for `CCCCCCCCCCCCCCCCCCOC(=O)Cc1nc(-c2ccc(F)cc2)oc1-c1ccsc1`, the Reduction in the experiment filed under Rattus norvegicus [1] turned out to be 18%; in the experiment filed under Rattus norvegicus [2], 26%.

Take `CCOC(=O)Cc1nc(-c2ccc(F)cc2)oc1-c1ccsc1`: the values for the Reduction in the experiment listed under Rattus norvegicus [1] and in the experiment filed under Rattus norvegicus [2] were 19% and 41%, respectively.

Consider `CCOC(=O)Cc1nc(-c2ccsc2)oc1-c1ccc(F)cc1`, for which the Reduction is given as 11% in the experiment filed under Rattus norvegicus [1] and 15% in the experiment filed under Rattus norvegicus [2].

Regarding `O=C(O)Cc1nc(-c2ccc(Cl)cc2)oc1-c1cccs1`, the Reduction in the experiment listed under Rattus norvegicus [1] was found to be 16%; in the experiment filed under Rattus norvegicus [2] it was 38%.

For the molecule `CCCCCCCCCCCCOC(=O)Cc1nc(-c2ccc(F)cc2)oc1-c1ccsc1`, the Reduction was determined as 18% in the experiment filed under Rattus norvegicus [1] and 34% in the experiment listed under Rattus norvegicus [2].

As for `O=C(O)Cc1nc(-c2cccc(Cl)c2)oc1-c1ccsc1`, the Reduction in the experiment listed under Rattus norvegicus [1] is on record as 7%; in the experiment listed under Rattus norvegicus [2] it was 38%.

As for `CCOC(=O)Cc1nc(-c2cc(OC)c(OC)c(OC)c2)oc1-c1ccccc1`, the values for the Reduction in the experiment listed under Rattus norvegicus [1] and in the experiment listed under Rattus norvegicus [2] were 0% and -19%, respectively.

On to `O=C(Cc1nc(-c2ccc(Cl)cc2)oc1-c1ccsc1)OCC(O)CO` (stereo not drawn), for which the Reduction in the experiment filed under Rattus norvegicus [1] is on record as 15%; in the experiment filed under Rattus norvegicus [2], 43%.

Regarding `Cc1ccc(-c2oc(-c3ccc(Cl)cc3)nc2CC(=O)O)s1`, the values for the Reduction in the experiment filed under Rattus norvegicus [1] and in the experiment listed under Rattus norvegicus [2] were 9% and -4%, respectively.

Turning to `CCc1nc(-c2ccc(F)cc2)oc1-c1ccsc1`, the values for the Reduction in the experiment listed under Rattus norvegicus [1] and in the experiment listed under Rattus norvegicus [2] were -4% and 20%, respectively.

Consider `CCCCOC(=O)Cc1nc(-c2ccc(F)cc2)oc1-c1ccsc1`, for which the Reduction in the experiment filed under Rattus norvegicus [1] turned out to be 20%; in the experiment filed under Rattus norvegicus [2] it was 19%.

`CCOC(=O)Cc1nc(-c2ccc(Cl)cc2)oc1-c1ccsc1`: the Reduction is listed as 16% in the experiment filed under Rattus norvegicus [1] and 47% in the experiment listed under Rattus norvegicus [2].

For `CCOC(=O)Cc1nc(-c2ccccc2)oc1-c1ccsc1`, the values for the Reduction in the experiment listed under Rattus norvegicus [1] and in the experiment listed under Rattus norvegicus [2] were 15% and 41%, respectively.

Regarding `OCCc1nc(-c2ccc(F)cc2)oc1-c1ccsc1`, the Reduction in the experiment filed under Rattus norvegicus [1] is 4%; in the experiment listed under Rattus norvegicus [2], 1%.

Regarding `CCOC(=O)C(C)(C)Oc1ccc(Cl)cc1` [CLOFIBRATE], the Reduction amounted to 15% in the experiment filed under Rattus norvegicus [1] and 16% in the experiment listed under Rattus norvegicus [2].
